b-catenin transl: modulators of beta-catenin nuclear translocation, primary screen, imaging, HeLa cells, immunofluorescence, high-content; AID 1665, 2009; actives 0.3% (n = 190,000); nuclear translocation activity, % at 5 µM;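 active = nuclear translocation activity above 50% at 5 µM, with a well cell count of 50 or more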;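 note: per-cell ratio of nuclear to cytoplasmic median beta-catenin stain intensity; plate controls were DMSO negative control for no effect and GSK-3 inhibitor IX positive control for full effect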
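test system = HeLa cells, endogenous beta-catenin | dosing = single 5 µM dose plus 0.02–20 µM confirmation series | times = compound treatment 24 h, 37°C, 5% CO2 | technique = beta-catenin immunofluorescence imaging with DAPI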
MT stabilize HCS: microtubule stabilizers in HeLa cells, primary screen, imaging, high-content imaging; HeLa tubulin immunostaining HCS, 24 h; share of cells brighter than vehicle mean+2SD; % tubulin-high responders, % at 10 µM; actives 0.83% (n = 200,000); AID 2205, 2009;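 active = plate Z-score above 3 for both tubulin-high and condensed-nucleus cell shares, with cell loss under 80%, at 10 µM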;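 note: anti alpha tubulin signal scored within the nucleus-defined area of each cell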
BaF3 tox: parental Ba/F3 cell viability inhibition, counter-screen for JAK2V617F inhibitor project, murine pro-B, CellTiter-Glo luminescence; CellTiter-Glo ATP luminescence; inhibition, % at 5.6 µM; actives 1.1% (n = 220,000); AID 1486, 2009;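 active = inhibition above a per-campaign cutoff, the mean inhibition of all tested compounds plus 3 SD, cut at about 27% in these data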;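 note: 0% = DMSO wells and 100% = JAK Inhibitor I control wells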
Lmaj promast: Leishmania major promastigote growth inhibition, primary screen. Leishmania major promastigotes, resazurin fluorescence viability. inhibition, % at 10 µM. actives 9% (n = 200,000). AID 1063, 2008; in the data active = inhibition above about 50%;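 note: promastigotes grown with compound for 44 hours at 28 °C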
APP transl inh: inhibitors of APP translation via 5'UTR reporter, primary screen, APP 5'UTR luciferase, SH-SY5Y cells; SH-SY5Y APP 5'UTR-luciferase reporter, luminescence; inhibition, % at 2 µM; actives 0.82% (n = 190,000);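 active = inhibition above a set limit, derived from the sample mean plus 3 SD, cut at about 45% in these data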
Ba/F3 V617F tox: reduced viability of JAK2V617F-dependent Ba/F3 cells, primary screen, JAK2V617F inhibitor project, cell-based, Ba/F3 EpoR-JAK2V617F, luminescence; ATP luminescence; inhibition, % at 5.6 µM; actives 1.1% (n = 220,000); AID 1446, 2008;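 active = inhibition above the campaign mean plus 3 SD over all tested compounds, cut at about 24% in these data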;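 note: cytokine-independent growth of Ba/F3 cells driven by EpoR plus mutant JAK2; 0% = DMSO-treated cells and 100% = JAK inhibitor I control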
BaF3 tox 2: parental Ba/F3 cell viability inhibition, counter-screen for JAK2V617F inhibitor project, murine pro-B, CellTiter-Glo luminescence; shares compounds with Ba/F3 V617F tox; cells kept alive by added IL-3; inhibition, % at 5.6 µM; actives 31% (n = 580); AID 1520, 2009;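 active = cell growth inhibition above the hit limit set in the earlier mutant JAK2 cell screen, cut at about 27% in these data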;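 note: plate controls were DMSO-treated cells for no effect and JAK Inhibitor I control wells for full effect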
JAK2V617F conf: viability loss in Ba/F3 EpoR-JAK2V617F cells, confirmation, JAK2V617F inhibitor project, cell-based, luminescence, triplicate. inhibition, % at 5.6 µM. shares compounds with Ba/F3 V617F tox. actives 66% (n = 580). CellTiter-Glo luminescence;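 active = mean inhibition above the hit cutoff derived in the earlier primary screen, cut at about 25% in these data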;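 note: 0% = DMSO-treated cells and 100% = JAK inhibitor I control wells; higher means lower luminescence from reduced cell ATP and viability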
* marks the source's active call; other numbers are inactive results; · = not tested or not shown. In the library only some 9.6% were active in any assay of this set; here they are far more common.

SMILES	b-catenin transl	MT stabilize HCS	BaF3 tox	Lmaj promast	APP transl inh	Ba/F3 V617F tox	BaF3 tox 2	JAK2V617F conf
COc1ccccc1NS(=O)(=O)c1cccc(-n2c(O)c(C=Nc3ccccc3C(=O)O)c3ccccc3c2=O)c1	-2	·	8	·	·	24*	8	32*
COc1cc(N2C(=O)C=CC2=O)c(OC)cc1Cl	0	·	2	·	·	32*	-2	23
Cc1ccc(NC(=O)/C(=C\c2ccccc2)NC(=O)/C=C/c2ccccc2)cc1	1	2	7	12	-14	72*	-4	-7
Cc1ccc(-n2nc(C(=O)N3CCOCC3)cc2-c2ccc(Cl)cc2)cc1	-4	1	3	31	-19	0	·	·
Nc1ccc(Nc2nc(-c3cc4ccccc4oc3=O)cs2)cc1	1	1	14	-8	-95	84*	77*	99*
COc1ccc(-c2cc3nc(C)n(N)c(=O)c3s2)cc1	0	·	26	·	·	41*	56*	40*
COc1cc(CNc2nnnn2C)ccc1OCc1c(F)cccc1Cl	0	1	6	-11	-11	-2	·	·
O=C(/C=C/c1ccc(O)c(O)c1)c1ccc(S(=O)(=O)N2CCCCCC2)cc1	-1	1	15	95*	10	44*	10	85*
CCCOc1ccc2ccccc2c1/C=N/n1c(C)nnc1-n1nc(C)cc1C	168*	55*	26	51*	9	24*	55*	66*
CCCOc1ccc(C(C)(O)CN2CCOCC2)cc1 (configuration not stated)	-4	3	4	1	-3	5	·	·
O=[N+]([O-])/C(C=Nc1ccccc1O)=C\Nc1ccccc1O	0	·	17	·	·	39*	13	68*
O=C(NCCn1cc(SCc2ccc(F)cc2)c2ccccc21)c1c(F)cccc1F	-2	4	4	1	8	0	·	·
Cc1noc(C)c1COc1ccc(C(=O)OC(C)C(=O)Nc2ccc(S(=O)(=O)N3CCOCC3)cc2)cc1 (configuration not stated)	-4	3	7	2	-6	6	·	·
CCc1ccc(OS(=O)(=O)c2cn(C)c(=O)n(C)c2=O)cc1	-1	1	0	16	2	-3	·	·
CCC(=O)Nc1cc(C)c(OC)c(C)c1	-1	5	8	10	-4	0	·	·
O=C(CCl)N(c1ccc(Cl)cc1)c1c[nH]c2ccccc12	0	23	12	100*	18	72*	73*	99*
COc1ccc(-n2nnnc2SCC(=O)c2ccc(O)c(O)c2)cc1	1	4	6	9	-2	52*	-1	79*
CCOC(=O)N1CCC(N2C(=O)c3ccccc3C2Nc2c(C)cccc2C)CC1 (configuration not stated)	·	3	1	26	-17	-4	·	·
COc1ccc(/C=N/NC(=O)c2cccnc2)cc1COc1ccc(NC(C)=O)cc1	2	·	7	·	·	9	·	·
Cc1[nH]nc(SCC(=O)N2CCOCC2)c1[N+](=O)[O-]	-2	4	9	-6	6	1	·	·
Cc1ccc(C)c(NC(=O)C2CCCN2/C=C/C(=O)C(F)(F)F)c1 (configuration not stated)	1	4	5	-6	11	-1	·	·
O=C(CCl)NC(=O)NC12CC3CC(CC(C3)C1)C2	1	3	-11	101*	-6	43*	7	93*
Cc1cc2ccccn2c1C(=O)c1ccc([N+](=O)[O-])o1	-3	6	0	99*	54*	27*	-7	42*
CN(Cc1nc(-c2ccccc2)no1)C1CCOCC1	0	·	-1	·	·	-2	·	·
CCOC(=O)c1sc(N)c(C(=O)OCC)c1COC(=O)C1CC(=O)N(Cc2ccco2)C1 (configuration not stated)	-2	1	2	1	2	1	·	·
SMILES	b-catenin transl	MT stabilize HCS	BaF3 tox	Lmaj promast	APP transl inh	Ba/F3 V617F tox	BaF3 tox 2	JAK2V617F conf
Cc1nc2c(=O)n(C)c(=O)n(C)c2nc1Cl	4	5	9	100*	46*	39*	17	62*
O=C1C2C3C=CC(C3)C2C(=O)N1c1ccc2c(c1)OCO2 (configuration not stated)	0	6	2	-4	-6	57*	-6	-6
CC(/C=C/c1ccccc1)=N\NC(=O)Cn1cncn1	1	·	-2	·	·	31*	-6	-9
CCc1nccn1-c1cc(C(C)(C)C)nc2c(-c3ccc(Cl)cc3)cnn12	1	4	-3	7	-7	-3	·	·
CCOc1ccc(OCCCCn2ccnc2)cc1	0	2	0	4	-29	0	·	·
Cc1ccc(NC(=O)c2ccc([N+](=O)[O-])o2)cc1C	2	5	3	100*	44	37*	31*	93*
COc1ccc(N2CCc3c(C)nc4c(OC)cc(OC)cc4c32)c(OC)c1	·	1	7	101*	-4	48*	6	64*
COc1cccc(/C=N/Nc2nc3ccccc3[nH]2)c1O	1	·	21	·	·	77*	59*	89*
CCNC(=O)N1CCCC(C(=O)c2ccc(OC)c(OC)c2)C1 (configuration not stated)	-1	3	2	-5	-11	-2	·	·
O=C(CCl)NCc1cc(-c2ccc(Cl)cc2)no1	10	2	11	71*	-3	24*	12	75*
Cn1nc(C(F)(F)F)c(C(=O)Nc2cccc(Cl)c2)c1Cl	·	2	-2	0	·	-5	·	·
O=C(COC(=O)CCSc1ccc(Cl)cc1)NCc1ccc(Cl)cc1	1	8	8	-5	-13	4	·	·
O=C(COC(=O)c1cc(-c2cccs2)nn1-c1ccccc1)Nc1ccc(F)c([N+](=O)[O-])c1	0	3	2	-5	2	-7	·	·
CC(=O)c1ccc(-c2ccccc2[C@H]2[C@H]3C=CC[C@@H](C)[C@@H]3C(=O)N2Cc2ccccc2)cc1	-2	·	·	·	·	·	·	·
Cc1nnc(SCC(=O)Nc2cc(C(C)(C)C)nn2-c2ccccc2)s1	·	2	6	49	-9	0	·	·
COc1ccc(CN2C(=O)c3c(c(C)n(C)c3C)C2C(=O)NC2CCC(C)CC2)cc1 (configuration not stated)	-1	2	3	9	16	-3	·	·
C=CCNC(=S)NNC(=O)c1cccn(Cc2ccc(Cl)cc2Cl)c1=O	3	3	-3	-4	0	30*	-1	0
CCN(CC)c1ccc2c(c1)OC(N)=C(C#N)C2c1cccnc1 (configuration not stated)	65*	20*	13	81*	94*	83*	78*	98*

Screening data (PubChem)
